In ChEMBL document CHEMBL1629498, “The synthesis of phenylalanine-derived C5-substituted rhodanines and their activity against selected methicillin-resistant Staphylococcus aureus (MRSA) strains” (2010):
In brackets after ≈: the same amount, converted by molar mass.

Assays:
Type in all cases: functional
[1] = tested on: Staphylococcus aureus; experiment: Antibacterial activity against methicillin resistant Staphylococcus aureus ATCC BAA-39 by microdilution method
Procedure, shortened: (§1)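 Broth microdilution MIC in cation-adjusted Mueller Hinton II broth. Compounds were made up at 2 mg/mL (starting solution) in DMF plus broth, with DMF ≤0.5% of media, then serially diluted in broth. Inoculum was a 0.5 McFarland suspension, 0.2 mL diluted into 40 mL broth and added to wells. Drug-free controls were included. MIC was the well with no turbidity versus controls; each strain was tested at least in triplicate.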

[2] = tested on: Staphylococcus aureus; experiment: Antibacterial activity against methicillin resistant Staphylococcus aureus ATCC 700698 by microdilution method; procedure, shortened: as §1
[3] = tested on: Staphylococcus aureus; experiment: Antibacterial activity against methicillin resistant Staphylococcus aureus ATCC 700787 by microdilution method; procedure, shortened: as §1
[4] = tested on: Staphylococcus aureus; experiment: Antibacterial activity against methicillin resistant Staphylococcus aureus ATCC BAA-1680 by microdilution method; procedure, shortened: as §1
[5] = tested on: Staphylococcus aureus; experiment: Antibacterial activity against methicillin resistant Staphylococcus aureus ATCC 34404 by microdilution method; procedure, shortened: as §1

| SMILES | MIC [1] [µg/mL] | MIC [2] [µg/mL] | MIC [3] [µg/mL] | MIC [4] [µg/mL] | MIC [5] [µg/mL] |
| --- | --- | --- | --- | --- | --- |
| O=C(O)CN1C(=O)/C(=C/c2cccc(Oc3ccccc3)c2)SC1=S | 31.2 (≈ 84.1 µM) | 31.2 (≈ 84.1 µM) | 31.2 (≈ 84.1 µM) | 31.2 (≈ 84.1 µM) | 31.2 (≈ 84.1 µM) |
| CC(C)C(C(=O)O)N1C(=O)/C(=C/c2ccc(Cl)cc2Cl)SC1=S (stereo not given) | 15.6 (≈ 40 µM) | 15.6 (≈ 40 µM) | 15.6 (≈ 40 µM) | 15.6 (≈ 40 µM) | 15.6 (≈ 40 µM) |
| O=C(O)CN1C(=O)/C(=C/c2ccc([N+](=O)[O-])cc2)SC1=S | 250 (≈ 771 µM) | 250 (≈ 771 µM) | 250 (≈ 771 µM) | 250 (≈ 771 µM) | 250 (≈ 771 µM) |
| CC(C)CC(C(=O)O)N1C(=O)/C(=C/c2ccc(Cl)cc2Cl)SC1=S (stereo not given) | 15.6 (≈ 38.6 µM) | 15.6 (≈ 38.6 µM) | 15.6 (≈ 38.6 µM) | 15.6 (≈ 38.6 µM) | 15.6 (≈ 38.6 µM) |
| CN[C@H](CC(C)C)C(=O)N[C@H]1C(=O)N[C@@H](CC(N)=O)C(=O)N[C@H]2C(=O)N[C@H]3C(=O)N[C@H](C(=O)N[C@H](C(=O)O)c4cc(O)cc(O)c4-c4cc3ccc4O)[C@H](O)c3ccc(c(Cl)c3)Oc3cc2cc(c3O[C@@H]2O[C@H](CO)[C@@H](O)[C@H](O)[C@H]2O[C@H]2C[C@](C)(N)[C@H](O)[C@H](C)O2)Oc2ccc(cc2Cl)[C@H]1O [VANCOMYCIN] | ≤ 0.97 | ≤ 0.97 | 1.95 (≈ 1.35 µM) | ≤ 0.97 | ≤ 0.97 |
| O=C(O)C(Cc1ccccc1)N1C(=O)/C(=C/c2ccc(Cl)cc2Cl)SC1=S (stereo not given) | 15.6 (≈ 35.6 µM) | 15.6 (≈ 35.6 µM) | 15.6 (≈ 35.6 µM) | 15.6 (≈ 35.6 µM) | 15.6 (≈ 35.6 µM) |
| COc1ccc(/C=C2\SC(=S)N(CC(=O)O)C2=O)cc1 | 250 (≈ 808 µM) | 250 (≈ 808 µM) | 250 (≈ 808 µM) | 250 (≈ 808 µM) | 200 (≈ 646 µM) |
| O=C(O)C(Cc1ccccc1)N1C(=O)/C(=C/c2ccccc2[N+](=O)[O-])SC1=S (stereo not given) | 62.5 (≈ 151 µM) | 62.5 (≈ 151 µM) | 125 (≈ 302 µM) | 62.5 (≈ 151 µM) | 125 (≈ 302 µM) |
| O=C(O)CN1C(=O)/C(=C/C=C/c2ccccc2)SC1=S | 250 (≈ 819 µM) | 250 (≈ 819 µM) | 250 (≈ 819 µM) | 250 (≈ 819 µM) | 250 (≈ 819 µM) |
| O=C(O)CN1C(=O)/C(=C/c2ccccc2[N+](=O)[O-])SC1=S | 62.5 (≈ 193 µM) | 62.5 (≈ 193 µM) | 62.5 (≈ 193 µM) | 62.5 (≈ 193 µM) | 62.5 (≈ 193 µM) |
| O=C(O)CN1C(=O)/C(=C/C2CCCCC2)SC1=S | 31.2 (≈ 109 µM) | 31.2 (≈ 109 µM) | 31.2 (≈ 109 µM) | 31.2 (≈ 109 µM) | 31.2 (≈ 109 µM) |
| CC(C)C(C(=O)O)N1C(=O)/C(=C/c2ccc(F)cc2)SC1=S (stereo not given) | 62.5 (≈ 184 µM) | 62.5 (≈ 184 µM) | 62.5 (≈ 184 µM) |  |  |
| CCCC(C(=O)O)N1C(=O)/C(=C/c2ccc(Cl)cc2Cl)SC1=S (stereo not given) | 15.6 (≈ 40 µM) | 15.6 (≈ 40 µM) | 15.6 (≈ 40 µM) | 15.6 (≈ 40 µM) | 15.6 (≈ 40 µM) |
| O=C(O)C(Cc1ccccc1)N1C(=O)/C(=C/c2cccc(Oc3ccccc3)c2)SC1=S (stereo not given) | 3.9 (≈ 8.45 µM) | 3.9 (≈ 8.45 µM) | 3.9 (≈ 8.45 µM) | 1.95 (≈ 4.22 µM) | 1.95 (≈ 4.22 µM) |
| O=C(O)CN1C(=O)/C(=C/c2ccnc3ccccc23)SC1=S | 500 (≈ 1510 µM) | 500 (≈ 1510 µM) | 250 (≈ 757 µM) | 250 (≈ 757 µM) | 200 (≈ 605 µM) |
| CC(C(=O)O)N1C(=O)/C(=C/c2ccc(Cl)cc2Cl)SC1=S (stereo not given) | 125 (≈ 345 µM) | 125 (≈ 345 µM) | 125 (≈ 345 µM) |  |  |
| CC(C)C(C(=O)O)N1C(=O)/C(=C/c2ccccc2Cl)SC1=S (stereo not given) | 62.5 (≈ 176 µM) | 62.5 (≈ 176 µM) | 62.5 (≈ 176 µM) |  |  |
| O=C(O)CN1C(=O)/C(=C/c2ccc(Cl)c(Cl)c2)SC1=S | 125 (≈ 359 µM) | 125 (≈ 359 µM) | 125 (≈ 359 µM) | 125 (≈ 359 µM) | 125 (≈ 359 µM) |
| CCSCC(C(=O)O)N1C(=O)/C(=C/c2ccc(Cl)cc2Cl)SC1=S (stereo not given) | 31.2 (≈ 74 µM) | 31.2 (≈ 74 µM) | 31.2 (≈ 74 µM) | 31.2 (≈ 74 µM) | 31.2 (≈ 74 µM) |
| CC1(C)S[C@@H]2[C@H](NC(=O)Cc3ccccc3)C(=O)N2[C@H]1C(=O)O [PENICILLIN G] | 31.2 (≈ 93.5 µM) | 15.6 (≈ 46.7 µM) | 31.2 (≈ 93.5 µM) | 62.5 (≈ 187 µM) | 31.2 (≈ 93.5 µM) |
| O=C(O)c1cn(C2CC2)c2cc(N3CCNCC3)c(F)cc2c1=O [CIPROFLOXACIN] |  |  | 62.5 (≈ 189 µM) |  |  |
| CC(C)C(C(=O)O)N1C(=O)/C(=C/c2cccc3ccccc23)SC1=S (stereo not given) | 62.5 (≈ 168 µM) | 62.5 (≈ 168 µM) | 62.5 (≈ 168 µM) | 62.5 (≈ 168 µM) | 62.5 (≈ 168 µM) |
